Assay results reported in ChEMBL document CHEMBL1806473, “Structure-based optimization of click-based histone deacetylase inhibitors” (Eur J Med Chem, 2011).

Assays:
Histone deacetylase = experiment: Inhibition of HDAC in human HeLa cells using Ac-Arg-Gly-Lys(Ac)-AMC as fluorescent substrate after 20 mins by fluorescence assay; assay type: cell-based
HL-60(TB) = experiment: Antiproliferative activity against human HL-60(TB) cells by SRB assay; assay type: functional
Procedure, shortened: (§1)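 Tested in the NCI in vitro disease-oriented human tumour cell line screen, with screening performed by NCI. Growth was read by SRB signal over the drug incubation period at five concentrations: 100, 10, 1.0, 0.1 and 0.01 μM. GI50 is the concentration that reduces growth of treated cells to half that of control cells.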

MOLT-4 = experiment: Antiproliferative activity against human MOLT4 cells by SRB assay; assay type: functional
Procedure, shortened: (§2)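 Tested in the NCI in vitro human tumor cell line screen, run by the National Cancer Institute. Each compound was given at five concentrations (100, 10, 1.0, 0.1 and 0.01 μM). GI50 is the drug concentration that reduces growth of treated cells to half that of control cells during drug incubation, judged from the SRB signal.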

RPMI-8226 [1] = experiment: Antiproliferative activity against human RPMI8226 cells by SRB assay; assay type: functional; procedure, shortened: as §2
A549 [2] = experiment: Antiproliferative activity against human A549 cells by SRB assay; assay type: functional; procedure, shortened: as §2
HOP-62 [3] = experiment: Antiproliferative activity against human HOP62 cells by SRB assay; assay type: functional; procedure, shortened: as §2
NCI-H322M = experiment: Antiproliferative activity against human NCI-H322M cells by SRB assay; assay type: functional; procedure, shortened: as §2
KM12 = experiment: Antiproliferative activity against human KM12 cells by SRB assay; assay type: functional; procedure, shortened: as §2
SF-268 [4] = experiment: Antiproliferative activity against human SF268 cells by SRB assay; assay type: functional; procedure, shortened: as §2
SF-539 [5] = experiment: Antiproliferative activity against human SF539 cells by SRB assay; assay type: functional; procedure, shortened: as §2
SNB-75 [6] = experiment: Antiproliferative activity against human SNB75 cells by SRB assay; assay type: functional
Procedure, shortened: (§3)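 Cell growth was tested in the NIH in vitro disease-oriented human tumor cell line screen, which NCI ran for these compounds. Compounds were tested at five concentrations (100, 10, 1.0, 0.1 and 0.01 μM), and growth was read by SRB signal. GI50 is the drug concentration that reduces growth of treated cells to half that of control cells during drug incubation.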

Malme-3M [7] = experiment: Antiproliferative activity against human MALME-3M cells by SRB assay; assay type: functional; procedure, shortened: as §2
MDA-MB-435 = experiment: Antiproliferative activity against human MDA-MB-435 cells by SRB assay; assay type: functional; procedure, shortened: as §2
SK-MEL-5 = experiment: Antiproliferative activity against human SK-MEL-5 cells by SRB assay; assay type: functional; procedure, shortened: as §2
UACC-62 = experiment: Antiproliferative activity against human UACC62 cells by SRB assay; assay type: functional; procedure, shortened: as §3
SK-OV-3 = experiment: Antiproliferative activity against human SKOV3 cells by SRB assay; assay type: functional; procedure, shortened: as §2
786-0 = experiment: Antiproliferative activity against human 786-0 cells by SRB assay; assay type: functional; procedure, shortened: as §2
A498 = experiment: Antiproliferative activity against human A498 cells by SRB assay; assay type: functional; procedure, shortened: as §2
ACHN = experiment: Antiproliferative activity against human ACHN cells by SRB assay; assay type: functional; procedure, shortened: as §2
CAKI-1 = experiment: Antiproliferative activity against human Caki1 cells by SRB assay; assay type: functional; procedure, shortened: as §2
SN12C = experiment: Antiproliferative activity against human SN12C cells by SRB assay; assay type: functional; procedure, shortened: as §2
PC-3 = experiment: Antiproliferative activity against human PC3 cells by SRB assay; assay type: functional; procedure, shortened: as §2
BT-549 = experiment: Antiproliferative activity against human BT549 cells by SRB assay; assay type: functional; procedure, shortened: as §2
RPMI-8226 [8] = experiment: Cytotoxicity against human RPMI8226 cells; assay type: cell-based; procedure, shortened: as §1
SR = experiment: Cytotoxicity against human SR cells; assay type: cell-based
Procedure, shortened: (§4)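 Screened by NCI in its in vitro disease-oriented human tumour cell line panel. Compounds tested at five concentrations (100, 10, 1.0, 0.1 and 0.01 μM). Growth read by sulforhodamine B (SRB) signal. GI50 is the concentration reducing growth of treated cells to half that of control cells during the drug incubation.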

A549 [9] = experiment: Cytotoxicity against human A549 cells; assay type: cell-based; procedure, shortened: as §1
EKVX = experiment: Cytotoxicity against human EKVX cells; assay type: cell-based; procedure, shortened: as §1
HOP-62 [10] = experiment: Cytotoxicity against human HOP62 cells; assay type: cell-based; procedure, shortened: as §1
NCI-H522 = experiment: Cytotoxicity against human NCI-H522 cells; assay type: cell-based; procedure, shortened: as §1
COLO 205 = experiment: Cytotoxicity against human COLO205 cells; assay type: cell-based; procedure, shortened: as §1
HCT-116 = experiment: Cytotoxicity against human HCT116 cells; assay type: cell-based; procedure, shortened: as §1
HCT-15 = experiment: Cytotoxicity against human HCT15 cells; assay type: cell-based; procedure, shortened: as §1
HT-29 = experiment: Cytotoxicity against human HT-29 cells; assay type: cell-based; procedure, shortened: as §1
SF-268 [11] = experiment: Cytotoxicity against human SF268 cells; assay type: cell-based; procedure, shortened: as §1
SF-295 = experiment: Cytotoxicity against human SF295 cells; assay type: cell-based; procedure, shortened: as §1
SF-539 [12] = experiment: Cytotoxicity against human SF539 cells; assay type: cell-based; procedure, shortened: as §1
SNB-19 = experiment: Cytotoxicity against human SNB19 cells; assay type: cell-based; procedure, shortened: as §4
SNB-75 [13] = experiment: Cytotoxicity against human SNB75 cells; assay type: cell-based; procedure, shortened: as §4
U-251 = experiment: Cytotoxicity against human U251 cells; assay type: cell-based; procedure, shortened: as §4
Malme-3M [14] = experiment: Cytotoxicity against human MALME-3M cells; assay type: cell-based; procedure, shortened: as §1
SK-MEL-2 = experiment: Cytotoxicity against human SK-MEL-2 cells; assay type: cell-based; procedure, shortened: as §1
UACC-257 = experiment: Cytotoxicity against human UACC257 cells; assay type: cell-based; procedure, shortened: as §4
OVCAR-3 = experiment: Cytotoxicity against human OVCAR3 cells; assay type: cell-based; procedure, shortened: as §1
RXF 393 = experiment: Cytotoxicity against human RXF393 cells; assay type: cell-based; procedure, shortened: as §1
TK-10 = experiment: Cytotoxicity against human TK10 cells; assay type: cell-based; procedure, shortened: as §4
UO-31 = experiment: Cytotoxicity against human UO31 cells; assay type: cell-based; procedure, shortened: as §4
DU-145 = experiment: Cytotoxicity against human DU145 cells; assay type: cell-based; procedure, shortened: as §1
MDA-MB-231 = experiment: Cytotoxicity against human MDA-MB-231 cells; assay type: functional; procedure, shortened: as §1
HCC 2998 [15] = experiment: Antiproliferative activity against human HCC2998 cells by SRB assay; assay type: functional; procedure, shortened: as §2
OVCAR-5 [16] = experiment: Antiproliferative activity against human OVCAR5 cells by SRB assay; assay type: functional; procedure, shortened: as §2
MDA-MB-468 = experiment: Antiproliferative activity against human MDA-MB-468 cells by SRB assay; assay type: functional; procedure, shortened: as §2
HCC 2998 [17] = experiment: Cytotoxicity against human HCC2998 cells; assay type: cell-based; procedure, shortened: as §1
OVCAR-5 [18] = experiment: Cytotoxicity against human OVCAR5 cells; assay type: cell-based; procedure, shortened: as §1

CC(C)C(/C=C/c1ccccc1)n1cc(/C=C/C(=O)NO)nn1 (stereo unspecified)
IC50 (Histone deacetylase): 22 nM | GI50 (HL-60(TB)): 728 nM | GI50 (MOLT-4): 427 nM | GI50 (RPMI-8226 [1]): 317 nM | GI50 (A549 [2]): 1330 nM | GI50 (HOP-62 [3]): 1240 nM | GI50 (NCI-H322M): 1360 nM | GI50 (KM12): 1220 nM | GI50 (SF-268 [4]): 1870 nM | GI50 (SF-539 [5]): 1190 nM | GI50 (SNB-75 [6]): 1820 nM | GI50 (Malme-3M [7]): 311 nM | GI50 (MDA-MB-435): 719 nM | GI50 (SK-MEL-5): 730 nM | GI50 (UACC-62): 642 nM | GI50 (SK-OV-3): 1490 nM | GI50 (786-0): 1590 nM | GI50 (A498): 1510 nM | GI50 (ACHN): 1210 nM | GI50 (CAKI-1): 487 nM | GI50 (SN12C): 1860 nM | GI50 (PC-3): 1650 nM | GI50 (BT-549): 3280 nM | LC50 (RPMI-8226 [8]): > 100000 nM | LC50 (SR): > 100000 nM | LC50 (A549 [9]): 88700 nM | LC50 (EKVX): > 100000 nM | LC50 (HOP-62 [10]): 23400 nM | LC50 (NCI-H522): 8480 nM | LC50 (COLO 205): 6100 nM | LC50 (HCT-116): 3850 nM | LC50 (HCT-15): > 100000 nM | LC50 (HT-29): > 100000 nM | LC50 (SF-268 [11]): 29700 nM | LC50 (SF-295): 58300 nM | LC50 (SF-539 [12]): 8210 nM | LC50 (SNB-19): 66600 nM | LC50 (SNB-75 [13]): 38300 nM | LC50 (U-251): 5660 nM | LC50 (Malme-3M [14]): 68400 nM | LC50 (SK-MEL-2): > 100000 nM | LC50 (UACC-257): 88300 nM | LC50 (OVCAR-3): 22100 nM | LC50 (RXF 393): 7680 nM | LC50 (TK-10): > 100000 nM | LC50 (UO-31): 40900 nM | LC50 (DU-145): > 100000 nM | LC50 (MDA-MB-231): 73400 nM

CC(/C=C/c1ccccc1)n1cc(/C=C/C(=O)NO)nn1 (stereo unspecified)
IC50 (Histone deacetylase): 62 nM | GI50 (HL-60(TB)): 269 nM | GI50 (MOLT-4): 377 nM | GI50 (RPMI-8226 [1]): 407 nM | GI50 (A549 [2]): 1470 nM | GI50 (HOP-62 [3]): 1340 nM | GI50 (NCI-H322M): 1280 nM | GI50 (HCC 2998 [15]): 927 nM | GI50 (KM12): 1290 nM | GI50 (SF-268 [4]): 1510 nM | GI50 (SF-539 [5]): 934 nM | GI50 (SNB-75 [6]): 924 nM | GI50 (Malme-3M [7]): 279 nM | GI50 (MDA-MB-435): 440 nM | GI50 (SK-MEL-5): 573 nM | GI50 (UACC-62): 524 nM | GI50 (OVCAR-5 [16]): 488 nM | GI50 (SK-OV-3): 1170 nM | GI50 (786-0): 1640 nM | GI50 (A498): 472 nM | GI50 (ACHN): 765 nM | GI50 (CAKI-1): 401 nM | GI50 (SN12C): 1290 nM | GI50 (PC-3): 890 nM | GI50 (BT-549): 2110 nM | GI50 (MDA-MB-468): 299 nM | LC50 (RPMI-8226 [8]): > 100000 nM | LC50 (SR): > 100000 nM | LC50 (A549 [9]): > 100000 nM | LC50 (EKVX): > 100000 nM | LC50 (HOP-62 [10]): 48200 nM | LC50 (NCI-H522): 3620 nM | LC50 (COLO 205): 5200 nM | LC50 (HCC 2998 [17]): 6910 nM | LC50 (HCT-116): 3810 nM | LC50 (HCT-15): 42800 nM | LC50 (HT-29): 33900 nM | LC50 (SF-268 [11]): 12200 nM | LC50 (SF-295): > 100000 nM | LC50 (SF-539 [12]): 4610 nM | LC50 (SNB-19): 37600 nM | LC50 (SNB-75 [13]): 33900 nM | LC50 (U-251): 4500 nM | LC50 (Malme-3M [14]): 51900 nM | LC50 (SK-MEL-2): 37000 nM | LC50 (UACC-257): > 100000 nM | LC50 (OVCAR-3): 7330 nM | LC50 (OVCAR-5 [18]): > 100000 nM | LC50 (RXF 393): > 100000 nM | LC50 (TK-10): 31900 nM | LC50 (UO-31): 66700 nM | LC50 (DU-145): > 100000 nM | LC50 (MDA-MB-231): > 100000 nM
